Measured values: ChEMBL document CHEMBL4118097, “Selective Inhibitors of Dual Leucine Zipper Kinase (DLK, MAP3K12) with Activity in a Model of Alzheimer's Disease” (J Med Chem, 2017)

What was measured:
[1] = molecular target: Serine/threonine-protein kinase 17A (Homo sapiens) (UniProt Q9UEE5); experiment: Inhibition of full length recombinant GST-tagged human DRAK1 expressed in baculovirus expression system at 1 uM by FRET assay relative to control
[2] = molecular target: Cyclin-dependent kinase 1/cyclin B1 (Homo sapiens) (UniProt P06493+P14635); experiment: Inhibition of recombinant full length His-tagged human CDK1/CyclinB expressed in baculovirus expression system at 1 uM by FRET assay relative to control
[3] = molecular target: Mitogen-activated protein kinase 1 (Homo sapiens) (UniProt P28482); experiment: Inhibition of recombinant GST-tagged human ERK2 expressed in Escherichia coli at 1 uM by FRET assay relative to control
Procedure, shortened: (§1)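 Single-point screen at 1 μM compound in a 220-kinase panel run by Life Technologies (SelectScreen). Z′-LYTE format: phosphorylation of a labeled peptide substrate read by FRET. Values are reported as percent inhibition.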

[4] = molecular target: Serine/threonine-protein kinase pim-1 (Homo sapiens) (UniProt P11309); experiment: Inhibition of full length His-tagged human PIM1 expressed in baculovirus expression system at 1 uM by FRET assay relative to control
[5] = molecular target: Protein-tyrosine kinase 6 (Homo sapiens) (UniProt Q13882); experiment: Inhibition of recombinant full length His-tagged human Brk cytoplasmic domain expressed in baculovirus expression system at 1 uM by FRET assay relative to control
[6] = molecular target: Insulin receptor-related protein (Homo sapiens) (UniProt P14616); experiment: Inhibition of recombinant GST-tagged human IRR cytoplasmic domain (944 to 1297 residues) expressed in baculovirus expression system at 1 uM by FRET relative to control; procedure, shortened: as §1
[7] = molecular target: Serine/threonine-protein kinase Chk2 (Homo sapiens) (UniProt O96017); experiment: Inhibition of recombinant full length His-tagged human CHK2 expressed in baculovirus expression system at 1 uM by FRET assay relative to control
[8] = molecular target: BDNF/NT-3 growth factors receptor (Homo sapiens) (UniProt Q16620); experiment: Inhibition of recombinant His-tagged human TrkB cytoplasmic domain expressed in baculovirus expression system at 1 uM by FRET assay relative to control
Procedure, shortened: (§2)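 Single-concentration screen at 1 μM in Life Technologies SelectScreen, across a 220-kinase panel. Z′-LYTE format measures phosphorylation of a labeled peptide by FRET. Results are reported as percent inhibition.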

[9] = molecular target: Serine/threonine-protein kinase 16 (Homo sapiens, UniProt O75716); experiment: Inhibition of recombinant full length His-tagged human STK16 expressed in baculovirus expression system at 1 uM by FRET assay relative to control
[10] = molecular target: Vascular endothelial growth factor receptor 1 (Homo sapiens) (UniProt P17948); experiment: Inhibition of recombinant GST-tagged human FLT1 cytoplasmic domain expressed in baculovirus expression system at 1 uM by FRET assay relative to control; procedure, shortened: as §1
[11] = molecular target: LIM domain kinase 1 (Homo sapiens) (UniProt P53667); experiment: Inhibition of recombinant His-tagged human LIMK1 catalytic domain (285 to 638 residues) expressed in baculovirus expression system at 1 uM by FRET assay relative to control; procedure, shortened: as §1
[12] = molecular target: Dual specificity tyrosine-phosphorylation-regulated kinase 4 (Homo sapiens) (UniProt Q9NR20); experiment: Inhibition of full length recombinant GST-tagged human DYRK4 expressed in baculovirus expression system at 1 uM by FRET assay relative to control
Homo sapiens [13] = species: Homo sapiens; experiment: Binding affinity to PDE rolipram binding site (unknown origin) receptor at 10 uM relative to control
Procedure, shortened: (§3)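 Broad radioligand-binding and enzyme screening panel covering 42 targets (biogenic amine and neuropeptide receptors, ion channels, neurotransmitter transporters, acetylcholinesterase). Single test concentration of 10 μM. Results expressed as binding relative to control, with a hit defined as >50% of control.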

[14] = molecular target: Fibroblast growth factor receptor 4 (Homo sapiens) (UniProt P22455); experiment: Inhibition of recombinant His-tagged human FGFR4 cytoplasmic domain expressed in baculovirus expression system at 1 uM by FRET assay relative to control; procedure, shortened: as §1
[15] = molecular target: Serine/threonine-protein kinase 25 (Homo sapiens) (UniProt O00506); experiment: Inhibition of recombinant full length GST-tagged human YSK1 expressed in baculovirus expression system at 1 uM by FRET assay relative to control
[16] = molecular target: Leucine-rich repeat serine/threonine-protein kinase 2 (Homo sapiens) (UniProt Q5S007); experiment: Inhibition of recombinant GST-tagged human LRRK2 catalytic domain (970 to 2527 residues) expressed in baculovirus expression system at 1 uM by FRET assay relative to control; procedure, shortened: as §1
[17] = molecular target: Serine/threonine-protein kinase 24 (Homo sapiens) (UniProt Q9Y6E0); experiment: Inhibition of recombinant full length GST-tagged human MST3 expressed in baculovirus at 1 uM by FRET assay relative to control; procedure, shortened: as §2
[18] = molecular target: Tyrosine-protein kinase JAK2 (Homo sapiens) (UniProt O60674); experiment: Inhibition of recombinant GST-tagged human JAK2 catalytic domain (809 to 1153 residues) expressed in baculovirus expression system at 1 uM by FRET relative to control; procedure, shortened: as §1
[19] = molecular target: Receptor tyrosine-protein kinase erbB-4 (Homo sapiens) (UniProt Q15303); experiment: Inhibition of recombinant N-terminal GST-tagged human ErbB4 cytoplasmic domain expressed in baculovirus expression system at 1 uM by FRET assay relative to control; procedure, shortened: as §2
Homo sapiens [20] = species: Homo sapiens; experiment: Binding affinity to GABA-gated chloride channel (unknown origin) receptor at 10 uM relative to control; procedure, shortened: as §3
[21] = molecular target: Rho-associated protein kinase 2 (Homo sapiens) (UniProt O75116); experiment: Inhibition of recombinant N-terminal GST-tagged human ROCK2 catalytic domain (1 to 552 residues) expressed in baculovirus expression system at 1 uM by FRET assay relative to control; procedure, shortened: as §2
[22] = molecular target: Ephrin type-B receptor 3 (Homo sapiens) (UniProt P54753); experiment: Inhibition of recombinant GST-tagged human EphB3 cytoplasmic domain expressed in baculovirus expression system at 1 uM by FRET assay relative to control; procedure, shortened: as §1
[23] = molecular target: 5-hydroxytryptamine receptor 1A (Homo sapiens) (UniProt P08908); experiment: Binding affinity to 5HT1A receptor (unknown origin) receptor at 10 uM relative to control; procedure, shortened: as §3
[24] = molecular target: MAP kinase-interacting serine/threonine-protein kinase 1 (Homo sapiens) (UniProt Q9BUB5); experiment: Inhibition of recombinant human N-terminal full length GST-tagged MKNK1 expressed in baculovirus at 1 uM by FRET assay relative to control
[25] = molecular target: Endothelin-1 receptor (Homo sapiens) (UniProt P25101); experiment: Binding affinity to recombinant human ETA receptor at 10 uM relative to control; procedure, shortened: as §3
[26] = molecular target: Adenosine receptor A2a (Homo sapiens) (UniProt P29274); experiment: Binding affinity to recombinant human A2A adenosine receptor at 10 uM relative to control; procedure, shortened: as §3
[27] = molecular target: Casein kinase I isoform epsilon (Homo sapiens) (UniProt P49674); experiment: Inhibition of CK1epsilon1 (unknown origin) at 1 uM by FRET assay relative to control
[28] = molecular target: Insulin-like growth factor 1 receptor (Homo sapiens) (UniProt P08069); experiment: Inhibition of recombinant His-tagged human IGF1R cytoplasmic domain (960 to 1397 residues) expressed in baculovirus expression system at 1 uM by FRET relative to control; procedure, shortened: as §1

Chain of Tyrosine-protein kinase JAK2 (Homo sapiens) (O60674 whole entry, the tested form may be a part): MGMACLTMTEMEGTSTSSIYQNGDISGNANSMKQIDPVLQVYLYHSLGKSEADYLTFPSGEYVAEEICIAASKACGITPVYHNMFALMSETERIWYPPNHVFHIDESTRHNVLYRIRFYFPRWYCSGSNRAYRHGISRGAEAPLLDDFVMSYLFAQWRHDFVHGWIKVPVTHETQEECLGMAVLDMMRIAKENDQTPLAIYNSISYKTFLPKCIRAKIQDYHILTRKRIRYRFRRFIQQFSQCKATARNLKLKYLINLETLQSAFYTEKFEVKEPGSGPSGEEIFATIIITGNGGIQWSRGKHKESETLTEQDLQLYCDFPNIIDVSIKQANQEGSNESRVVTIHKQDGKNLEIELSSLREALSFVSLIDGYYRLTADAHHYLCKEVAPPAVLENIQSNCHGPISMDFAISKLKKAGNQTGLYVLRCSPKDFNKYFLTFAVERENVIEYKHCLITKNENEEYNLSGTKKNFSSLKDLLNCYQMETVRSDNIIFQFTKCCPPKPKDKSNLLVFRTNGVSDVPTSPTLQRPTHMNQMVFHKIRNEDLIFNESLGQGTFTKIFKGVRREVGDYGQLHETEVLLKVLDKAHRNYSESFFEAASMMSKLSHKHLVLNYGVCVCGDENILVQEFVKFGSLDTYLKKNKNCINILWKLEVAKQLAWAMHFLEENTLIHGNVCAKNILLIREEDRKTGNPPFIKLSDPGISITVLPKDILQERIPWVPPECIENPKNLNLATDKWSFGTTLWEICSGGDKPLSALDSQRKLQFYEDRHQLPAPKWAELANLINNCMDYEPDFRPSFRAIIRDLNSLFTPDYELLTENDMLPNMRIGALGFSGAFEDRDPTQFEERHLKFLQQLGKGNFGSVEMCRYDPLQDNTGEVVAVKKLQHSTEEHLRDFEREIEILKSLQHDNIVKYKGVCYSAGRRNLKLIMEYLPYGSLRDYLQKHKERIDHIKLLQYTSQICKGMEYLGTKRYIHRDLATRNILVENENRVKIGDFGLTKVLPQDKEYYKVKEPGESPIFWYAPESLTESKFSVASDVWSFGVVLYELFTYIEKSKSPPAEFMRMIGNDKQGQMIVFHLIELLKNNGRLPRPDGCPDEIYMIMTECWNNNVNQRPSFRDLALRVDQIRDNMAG
Chain of Serine/threonine-protein kinase 25 (Homo sapiens) (O00506 whole entry, looked up, the tested form may be a part): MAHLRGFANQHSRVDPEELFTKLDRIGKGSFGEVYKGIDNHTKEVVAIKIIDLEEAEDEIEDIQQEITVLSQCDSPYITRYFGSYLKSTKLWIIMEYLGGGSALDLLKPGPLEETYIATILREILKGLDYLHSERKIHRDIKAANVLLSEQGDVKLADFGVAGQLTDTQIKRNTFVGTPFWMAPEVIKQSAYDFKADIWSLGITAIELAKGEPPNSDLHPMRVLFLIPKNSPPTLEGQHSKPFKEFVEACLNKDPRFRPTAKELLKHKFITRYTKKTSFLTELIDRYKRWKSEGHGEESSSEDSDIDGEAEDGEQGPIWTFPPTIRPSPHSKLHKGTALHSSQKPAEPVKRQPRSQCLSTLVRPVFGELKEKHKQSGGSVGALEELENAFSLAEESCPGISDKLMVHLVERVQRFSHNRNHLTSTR
Chain of Serine/threonine-protein kinase 24 (Homo sapiens) (Q9Y6E0 whole entry, looked up, the tested form may be a part): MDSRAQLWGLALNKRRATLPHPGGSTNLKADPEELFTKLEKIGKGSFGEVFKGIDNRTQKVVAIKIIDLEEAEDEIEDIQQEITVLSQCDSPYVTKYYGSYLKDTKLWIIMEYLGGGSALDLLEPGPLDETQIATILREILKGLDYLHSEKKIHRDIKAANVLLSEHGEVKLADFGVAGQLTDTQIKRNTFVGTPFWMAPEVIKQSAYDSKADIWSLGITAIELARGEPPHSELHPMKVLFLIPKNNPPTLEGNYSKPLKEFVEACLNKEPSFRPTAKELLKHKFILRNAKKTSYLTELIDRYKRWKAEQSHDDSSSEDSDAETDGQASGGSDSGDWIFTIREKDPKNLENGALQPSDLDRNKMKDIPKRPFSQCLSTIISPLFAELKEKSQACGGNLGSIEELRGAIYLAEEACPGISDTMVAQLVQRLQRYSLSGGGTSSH
Chain of Mitogen-activated protein kinase 1 (Homo sapiens) (P28482 whole entry): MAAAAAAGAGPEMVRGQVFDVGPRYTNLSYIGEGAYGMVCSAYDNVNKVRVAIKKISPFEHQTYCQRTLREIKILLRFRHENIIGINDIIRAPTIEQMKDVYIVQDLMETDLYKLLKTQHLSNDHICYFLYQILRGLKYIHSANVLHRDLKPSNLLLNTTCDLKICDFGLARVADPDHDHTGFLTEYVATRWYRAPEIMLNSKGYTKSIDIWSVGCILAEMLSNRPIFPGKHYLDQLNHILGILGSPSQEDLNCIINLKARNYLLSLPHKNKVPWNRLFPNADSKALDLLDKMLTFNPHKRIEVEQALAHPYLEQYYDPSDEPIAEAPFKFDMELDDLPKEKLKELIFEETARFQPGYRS
Chain of Serine/threonine-protein kinase 16 (O75716 whole entry, the tested form may be a part): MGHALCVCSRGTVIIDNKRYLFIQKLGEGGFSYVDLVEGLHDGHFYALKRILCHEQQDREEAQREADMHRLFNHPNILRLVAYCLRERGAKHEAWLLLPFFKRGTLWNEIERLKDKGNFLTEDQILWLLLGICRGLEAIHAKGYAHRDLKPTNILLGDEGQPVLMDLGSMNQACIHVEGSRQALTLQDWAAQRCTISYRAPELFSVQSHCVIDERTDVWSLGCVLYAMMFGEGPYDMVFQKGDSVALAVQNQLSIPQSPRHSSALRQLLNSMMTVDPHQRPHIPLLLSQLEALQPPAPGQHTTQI
Chain of Ephrin type-B receptor 3 (Homo sapiens) (P54753 whole entry, the tested form may be a part): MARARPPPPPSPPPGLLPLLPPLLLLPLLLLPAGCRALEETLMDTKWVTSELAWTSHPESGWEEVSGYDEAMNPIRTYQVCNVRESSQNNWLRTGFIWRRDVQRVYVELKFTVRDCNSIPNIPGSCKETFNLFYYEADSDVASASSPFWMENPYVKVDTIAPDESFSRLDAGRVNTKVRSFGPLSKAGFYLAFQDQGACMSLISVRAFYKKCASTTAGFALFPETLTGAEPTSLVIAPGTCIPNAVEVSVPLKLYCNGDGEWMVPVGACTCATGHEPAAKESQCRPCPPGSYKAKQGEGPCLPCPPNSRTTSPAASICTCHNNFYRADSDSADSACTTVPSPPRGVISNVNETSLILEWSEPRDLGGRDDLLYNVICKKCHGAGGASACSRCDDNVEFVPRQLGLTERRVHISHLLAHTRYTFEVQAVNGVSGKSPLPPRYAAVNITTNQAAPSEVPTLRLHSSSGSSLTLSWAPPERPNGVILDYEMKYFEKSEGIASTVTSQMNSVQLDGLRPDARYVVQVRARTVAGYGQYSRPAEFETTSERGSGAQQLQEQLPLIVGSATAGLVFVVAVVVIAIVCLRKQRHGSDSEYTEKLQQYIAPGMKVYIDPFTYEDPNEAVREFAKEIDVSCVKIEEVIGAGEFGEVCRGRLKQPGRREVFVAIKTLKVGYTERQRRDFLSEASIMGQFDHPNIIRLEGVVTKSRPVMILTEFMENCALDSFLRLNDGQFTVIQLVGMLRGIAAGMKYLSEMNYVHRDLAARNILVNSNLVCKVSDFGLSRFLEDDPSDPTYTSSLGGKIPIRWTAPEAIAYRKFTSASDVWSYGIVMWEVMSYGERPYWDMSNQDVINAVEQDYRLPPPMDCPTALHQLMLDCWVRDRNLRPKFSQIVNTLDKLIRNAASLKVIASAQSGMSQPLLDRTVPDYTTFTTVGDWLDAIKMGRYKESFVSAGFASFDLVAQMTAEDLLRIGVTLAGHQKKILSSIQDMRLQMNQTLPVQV
Chain of Protein-tyrosine kinase 6 (Homo sapiens) (Q13882 whole entry, looked up, the tested form may be a part): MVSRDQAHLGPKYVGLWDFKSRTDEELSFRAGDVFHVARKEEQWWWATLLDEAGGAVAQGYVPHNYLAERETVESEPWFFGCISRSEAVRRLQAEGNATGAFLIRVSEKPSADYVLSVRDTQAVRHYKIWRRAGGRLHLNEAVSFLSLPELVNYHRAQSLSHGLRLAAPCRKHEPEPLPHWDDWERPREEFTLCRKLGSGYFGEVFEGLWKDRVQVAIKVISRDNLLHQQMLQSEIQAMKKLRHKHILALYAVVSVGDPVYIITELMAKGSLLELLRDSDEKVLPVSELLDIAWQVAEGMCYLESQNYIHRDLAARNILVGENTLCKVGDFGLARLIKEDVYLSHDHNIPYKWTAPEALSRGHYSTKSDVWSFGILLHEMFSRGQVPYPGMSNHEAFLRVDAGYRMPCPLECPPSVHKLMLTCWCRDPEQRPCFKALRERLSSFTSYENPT
Chain of Serine/threonine-protein kinase 17A (Homo sapiens) (Q9UEE5 whole entry): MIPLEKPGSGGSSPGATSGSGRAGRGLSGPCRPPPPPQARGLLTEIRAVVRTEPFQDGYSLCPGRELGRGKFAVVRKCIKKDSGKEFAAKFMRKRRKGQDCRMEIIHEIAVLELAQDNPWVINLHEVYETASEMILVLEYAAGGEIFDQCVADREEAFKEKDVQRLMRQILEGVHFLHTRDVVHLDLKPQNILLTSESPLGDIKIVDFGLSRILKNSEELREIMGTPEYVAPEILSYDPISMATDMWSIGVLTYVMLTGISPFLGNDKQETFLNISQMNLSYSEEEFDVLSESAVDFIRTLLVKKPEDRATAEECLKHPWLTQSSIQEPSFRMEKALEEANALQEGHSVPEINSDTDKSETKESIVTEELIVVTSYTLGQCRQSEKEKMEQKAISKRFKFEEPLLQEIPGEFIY
Chain of Casein kinase I isoform epsilon (Homo sapiens) (P49674 whole entry, looked up, the tested form may be a part, canonical isoform): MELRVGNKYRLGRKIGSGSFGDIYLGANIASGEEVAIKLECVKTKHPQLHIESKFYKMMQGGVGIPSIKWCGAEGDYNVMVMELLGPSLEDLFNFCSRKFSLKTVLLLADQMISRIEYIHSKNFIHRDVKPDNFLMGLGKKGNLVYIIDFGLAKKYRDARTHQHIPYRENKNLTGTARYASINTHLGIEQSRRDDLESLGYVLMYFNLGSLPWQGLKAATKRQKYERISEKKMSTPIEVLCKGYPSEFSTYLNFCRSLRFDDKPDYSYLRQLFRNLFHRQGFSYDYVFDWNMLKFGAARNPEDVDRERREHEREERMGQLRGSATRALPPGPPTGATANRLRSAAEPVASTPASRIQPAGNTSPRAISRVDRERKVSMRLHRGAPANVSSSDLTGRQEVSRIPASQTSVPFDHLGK

SMILES	inhibition [1]	inhibition [2]	inhibition [3]	inhibition [4]	inhibition [5]	inhibition [6]	inhibition [7]	inhibition [8]	inhibition [9]	inhibition [10]	inhibition [11]	inhibition [12]	Activity (Homo sapiens [13])	inhibition [14]	inhibition [15]	inhibition [16]	inhibition [17]	inhibition [18]	inhibition [19]	Activity (Homo sapiens [20])	further results
CC(C)n1nc(-c2cnc(N)c(OC(F)(F)F)c2)cc1[C@H]1[C@@H]2CN(C3COC3)C[C@@H]21	5.2%	16%	5.2%	-4.6%	7.8%	32.7%	12.8%	44.3%	50.3%	4.8%	7.7%	-1.4%	> 50%	1.2%	8%	15.7%	-9.5%	4.6%	2.5%	> 50%	inhibition [21]: 7.2%; inhibition [22]: 4.6%; Activity [23]: > 50%; inhibition [24]: 1.1%; Activity [25]: > 50%; Activity [26]: > 50%; inhibition [27]: 1.5%; inhibition [28]: 9.3%
Nc1ncc(-c2cc([C@H]3[C@@H]4CN(C5COC5)C[C@@H]43)n(CC3CC3)n2)cc1C(F)(F)F	7.5%	2.4%	6.3%	-4%	5.8%	15.9%	16.3%	38.8%	33.2%	-0.6%	0.3%	-1.6%	> 50%	6.3%	-3.8%	20.6%	-7.7%	20.4%	5.3%	> 50%	inhibition [21]: -7.5%; inhibition [22]: 10%; Activity [23]: > 50%; inhibition [24]: -3.8%; Activity [25]: > 50%; Activity [26]: > 50%; inhibition [27]: 9.5%; inhibition [28]: 13.8%
